In the library only some 3.4% were active in any assay of this set; here they are far more common.
KCC2 mod: KCC2 cotransporter modulators, thallium flux, primary screen, cell-based, HEK293 KCC2, FluoZin-2 fluorescence, MLSMR; KCC2 cells, thallium flux FluoZin-2 fluorescence; 2.2% of 190,000 active; Solute carrier family 12 member 5 (Homo sapiens), Q9H2X9; AID 1456, 2008; B-score of Tl+ flux slope (higher = more flux/activation; lower = inhibition) at 10 µM;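 active = thallium flux slope and its plate-corrected score both differing from the plate sample mean at a set confidence after two filtering rounds, in either direction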;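 note: slope of fluorescence scaled to starting intensity during 10 to 20 s after thallium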
Target sequence (Q9H2X9 whole entry, looked up): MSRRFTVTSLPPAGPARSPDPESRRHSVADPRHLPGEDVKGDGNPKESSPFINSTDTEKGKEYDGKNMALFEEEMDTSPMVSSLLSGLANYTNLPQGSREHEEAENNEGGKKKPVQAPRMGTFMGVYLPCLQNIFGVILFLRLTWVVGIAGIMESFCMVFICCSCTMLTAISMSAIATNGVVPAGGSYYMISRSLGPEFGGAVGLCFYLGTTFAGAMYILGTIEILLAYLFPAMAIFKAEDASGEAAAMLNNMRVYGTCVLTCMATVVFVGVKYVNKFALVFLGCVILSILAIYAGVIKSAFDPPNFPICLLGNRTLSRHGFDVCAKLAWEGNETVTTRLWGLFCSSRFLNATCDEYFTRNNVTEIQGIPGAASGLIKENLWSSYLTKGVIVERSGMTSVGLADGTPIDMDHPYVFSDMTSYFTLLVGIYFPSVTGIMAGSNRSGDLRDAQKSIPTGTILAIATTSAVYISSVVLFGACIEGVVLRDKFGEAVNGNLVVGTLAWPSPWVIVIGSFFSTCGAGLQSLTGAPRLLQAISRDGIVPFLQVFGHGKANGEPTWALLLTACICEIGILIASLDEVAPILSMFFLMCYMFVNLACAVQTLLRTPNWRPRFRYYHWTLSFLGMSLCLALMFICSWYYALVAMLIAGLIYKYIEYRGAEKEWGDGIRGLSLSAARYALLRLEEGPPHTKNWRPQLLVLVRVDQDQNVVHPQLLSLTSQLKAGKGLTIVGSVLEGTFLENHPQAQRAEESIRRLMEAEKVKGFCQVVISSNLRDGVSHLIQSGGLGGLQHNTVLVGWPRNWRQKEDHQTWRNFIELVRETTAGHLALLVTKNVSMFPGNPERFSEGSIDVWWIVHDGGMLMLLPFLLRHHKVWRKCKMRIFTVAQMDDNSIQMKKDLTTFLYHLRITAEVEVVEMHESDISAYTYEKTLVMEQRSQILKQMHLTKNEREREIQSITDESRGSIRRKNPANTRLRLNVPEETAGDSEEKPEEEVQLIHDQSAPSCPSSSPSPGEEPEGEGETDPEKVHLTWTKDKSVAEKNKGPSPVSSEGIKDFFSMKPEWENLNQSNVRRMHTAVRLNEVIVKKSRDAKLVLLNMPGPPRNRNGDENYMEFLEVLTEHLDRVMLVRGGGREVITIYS
p97 inhibitor: inhibitors of human p97 ATPase, primary screen, biochemical. Transitional endoplasmic reticulum ATPase (Homo sapiens), P55072. recombinant p97 ATPase, Kinase-Glo ATP luminescence, 3 h. inhibition, % at 8 µM. 0.42% of 220,000 active. AID 1481, 2009; in the data active = inhibition above about 15%
PKD1 inh: inhibitors of human PKD1 kinase, biochemical, fluorescence polarization. inhibition, % (no concentration beside the values). 0.056% of 200,000 active. PKD1 kinase fluorescence polarization assay. Serine/threonine-protein kinase D1 (Homo sapiens), Q15139; in the data active = inhibition above about 50%
ROMK mod: ROMK potassium channel modulators, primary screen, cell-based, thallium flux, MLSMR library; ATP-sensitive inward rectifier potassium channel 1 (Homo sapiens), P48048; Tet-inducible ROMK, thallium flux fluorescence; actives lie on both sides; 2% of 130,000 active; B-score at 10 µM;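 active = signal ratio slope over the read window, or its plate-corrected B-score, at least 3 SD from the plate mean, either direction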;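 note: B-score of the F/F0 ratio slope over 7 to 12 s after thallium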
DTT redox prof: compounds producing H2O2 with reducing agent – biochemical, NIH compound library profiling, artefact control for MLSCN library redox annotation, primary screen. activation, % at 10 µM. DTT-dependent redox cycling H2O2, phenol red/HRP absorbance; 100% = 100 µM peroxide control, 0% = buffer. 0.03% of 200,000 active;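 active = activation of at least 50% relative to the plate's high and low controls in the primary single-dose screen; inactive = activation below 50%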;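 note: compound incubated with DTT at 0.8 mM final as the reducing agent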
MDM2 E3 inh: MDM2-luciferase reporter signal enhancers, primary screen, MDM2 E3 ligase inhibitor project, cell-based, luminescence, 1536-well. signal enhancement, % at 5 µM. 0.11% of 210,000 active. E3 ubiquitin-protein ligase Mdm2 (Homo sapiens), Q00987. cell-based MDM2 ubiquitination luciferase reporter, 2 h; 0 = plate control, 100 = twice control, blank-subtracted;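 active = signal enhancement of 30% or more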;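 note: luminescence tracks abundance of the self-degrading MDM2-luciferase fusion protein; higher signal means inhibition of MDM2 E3 ligase activity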
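Material: Stable MDM2–luciferase fusion reporter cells | Amount: 2000 cells seeded into each well | Dosing: One concentration, 5 µM, with 0.2% DMSO | Incubation: 4 h cell settling then 2 h compound exposure, 37 °C | Measured by: Luciferase luminescence | Read-out basis: % enhancement relative to plate controls after blank subtraction | Benchmarks: Control and blank well means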
KCC2 sec1: KCC2 modulators in sodium-free buffer, confirmation, cell-based, HEK293 KCC2, thallium flux, secondary assay; shares compounds with KCC2 mod; FluoZin2 fluorescence; stronger effect = higher value; normalised thallium flux (F/F0 slope) at 10 µM; 15% of 3,700 active; AID 1713, 2009;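 active = thallium flux slope above the same plate's solvent-only control mean plus 3 SD; inconclusive = the two replicate wells disagree; inactive = no significant difference from solvent-only control wells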
KCC2 bumet counter: thallium flux persisting under bumetanide in KCC2 cells, confirmation, counter-screen for KCC2 modulator project, cell-based, HEK293 KCC2, FluoZin2, secondary assay 3 | normalized thallium flux at 10 µM | 49% of 3,700 active | shares compounds with KCC2 mod | HEK293-KCC2 + bumetanide/ouabain; stronger effect = higher value;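 active = thallium entry rate above the same plate's blocked-transporter control wells by more than 3 SD; inconclusive = the two repeat wells disagree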;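 note: raw slope of fluorescence over initial fluorescence between 10 and 20 s after thallium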
KCC2 secondary2: KCC2 modulators without ouabain present, confirmation, cell-based, HEK293 KCC2, thallium flux, FluoZin2, secondary assay 2 | thallium flux FluoZin2 fluorescence; actives lie on both sides; F/F0 rise rate, 10–20 s post-thallium | 23% of 3,700 active | normalized thallium flux at 10 µM | shares compounds with KCC2 mod | AID 1715, 2009;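 active = thallium flux slope more than 3 SD above or below the plate's solvent-only control mean, mostly below; inconclusive = the two repeat wells disagreed; inactive = no significant shift from solvent-only controls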
HEK293 Tl flux: thallium flux modulation in parental HEK cells, confirmation, counter-screen for KCC2 modulator project, cell-based, counterscreen 1 | shares compounds with KCC2 mod | HEK293 parental cells, thallium flux FluoZin2, ouabain; baseline-ratio fluorescence slope, 10–20 s after thallium | thallium flux rate (normalised fluorescence) at 10 µM | 46% of 3,700 active | AID 1716, 2009;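 active = thallium flux rate significantly above the same plate's solvent-only control wells, beyond their mean plus 3 SD; inconclusive = the two replicate wells gave conflicting results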
KCC2 ouabain: KCC2 inhibitors and activators, ouabain retest, confirmation, HEK-KCC2 cells | shares compounds with KCC2 mod | AID 1717, 2009 | HEK293-KCC2, thallium flux FluoZin2 fluorescence; bidirectional: low = inhibitor, high = activator | 48% of 3,700 active | raw Tl+ flux slope (below DMSO = inhibition, above = activation) at 10 µM;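 active = thallium flux slope beyond 3 SD from same-plate DMSO control mean in most replicates, usually higher, sometimes lower; inconclusive = repeat tests gave conflicting results; inactive = no significant difference from controls in most replicates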;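 note: slope of initial-normalized fluorescence between seconds 10 and 20 after thallium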
HEK counter2: native HEK Tl+ uptake effects, second counter-screen – HEK cells, counterscreen 2, counter-screen for KCC2 modulator project, confirmation; shares compounds with KCC2 mod; thallium flux slope at 10 µM; HEK293 parental, thallium flux FluoZin-2 fluorescence slope; 33% of 3,700 active;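 active = thallium flux slope above the same plate's solvent-control mean plus 3 SD in both duplicate wells; inconclusive = duplicate wells that disagreed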;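 note: run without ouabain in cells lacking the KCC2 cotransporter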
A number is an active result; n = inactive; u = inconclusive; x = no result shown.

SMILES	KCC2 mod	p97 inhibitor	PKD1 inh	ROMK mod	DTT redox prof	MDM2 E3 inh	KCC2 sec1	KCC2 bumet counter	KCC2 secondary2	HEK293 Tl flux	KCC2 ouabain	HEK counter2
CCCCCCC1CC(CCC(=O)Nc2ccc([N+](=O)[O-])cc2)C(=O)O1 (centres undefined)	x	n	n	x	n	n	x	x	x	x	x	x
c1cc2c(cc1C1CCCCC1)c1c3n2CCCNC3CCC1 (centres undefined)	n	n	n	n	n	n	x	x	x	x	x	x
CCOc1ccc(C2C(=O)N(C3CCCCC3)CC(=O)N2CC2CCCO2)cc1OC (centres undefined)	x	n	n	x	n	n	n	n	n	n	n	n
Cc1cc(Br)c2nc3c(c(C(=O)O)c2c1)CCCCC3	n	n	n	n	n	n	x	x	x	x	x	x
Cn1cc(S(=O)(=O)N2CCc3ccccc3C2)c(=O)n(C)c1=O	-3.4	n	n	x	n	n	n	u	n	n	n	n
Cc1ccc(N(Cc2cc3ccccc3[nH]c2=O)S(C)(=O)=O)cc1	n	n	n	x	n	n	x	x	x	x	x	x
CCOC(=O)c1sc2nc(C)n(N)c(=O)c2c1C	n	n	n	n	n	n	x	x	x	x	x	x
Cc1sc2ncnc(SCC#N)c2c1C	4.5	n	n	x	n	n	n	0.0158	n	0.00988	u	u
N#Cc1c(NCCCO)nc(-c2ccccc2)c2c1CCCC2	n	n	n	x	n	n	x	x	x	x	x	x
Cc1n[nH]c(=S)n1/N=C/c1cccc(OCc2ccccc2)c1	16	n	n	n	n	n	n	0.027	n	0.014	0.022	0.016
O=C(C1CCCN(S(=O)(=O)c2cccc3nonc23)C1)N1CCC(Cc2ccccc2)CC1 (centres undefined)	x	n	n	n	n	n	n	u	0.024	n	u	n
Cc1ccc(S(=O)(=O)C(NC(=O)c2ccccc2)=C(Cl)Cl)cc1	n	n	n	x	n	x	x	x	x	x	x	x
Cc1ccc(S(=O)(=O)Nc2c(C)n(C)n(-c3ccccc3)c2=O)cc1C(=O)NCc1ccccn1	x	n	n	n	n	n	x	x	x	x	x	x
Cc1nc2c(c(=O)n1CCC1=CCCCC1)c1nc3ccccc3nc1n2/N=C/c1ccco1	-5.8	n	n	x	n	n	n	n	n	n	n	n
COc1cccc(Cn2cnc3c(NS(=O)(=O)c4cc(Cl)ccc4Cl)c(C)c(C)cc32)c1	x	n	n	x	n	n	n	0.0091	n	u	n	u
O=C(NC(=S)NNC(=O)c1ccccc1O)c1ccco1	3.5	n	n	x	n	n	n	0.013	n	u	u	n
CCOc1ccc(OCC)c(NC(=O)C2CCCN(c3nc(C)cc(C)n3)C2)c1 (centres undefined)	-3.7	n	n	x	n	n	n	n	u	0.0057	0.014	u
O=C(NCCCO)c1ccc2nc(-c3ccco3)c(-c3ccco3)nc2c1	n	n	n	n	n	n	x	x	x	x	x	x
CC(=O)Nc1ccc2c(c1)C(=O)N(c1cccc(C)c1)C2=O	x	n	x	x	x	x	x	x	x	x	x	x
COc1ccc(-c2c(NC(=O)c3ccco3)n(-c3ccccc3)nc(C)c2=O)cc1	n	n	x	n	x	n	x	x	x	x	x	x
COc1ccc(S(=O)(=O)NCCSCc2ccco2)cc1	x	n	n	n	n	n	x	x	x	x	x	x
N#Cc1c(NC(=O)c2cccnc2)sc2c1CCC2	n	n	n	n	n	n	x	x	x	x	x	x
C=CCn1c(COc2cccc3ccc(C)nc23)nnc1SCC(=O)O	n	n	n	n	n	n	x	x	x	x	x	x
Cc1ccn2cc(-c3cccc([N+](=O)[O-])c3)nc2c1	n	n	n	n	n	n	x	x	x	x	x	x
C#CC[N+]1(CC#Cc2ccccc2)CCCC1	x	n	n	x	n	n	x	x	x	x	x	x
SMILES	KCC2 mod	p97 inhibitor	PKD1 inh	ROMK mod	DTT redox prof	MDM2 E3 inh	KCC2 sec1	KCC2 bumet counter	KCC2 secondary2	HEK293 Tl flux	KCC2 ouabain	HEK counter2
CC(C)Cn1c(N)c(C(=O)CSc2ncnc3sc4c(c23)CCCC4)c(=O)n(C)c1=O	7.9	n	n	n	n	n	n	0.014	n	0.014	0.021	0.014
CCOC(=O)c1cc(C)sc1NC(=O)C(c1ccccc1)c1ccccc1	n	n	n	n	n	n	x	x	x	x	x	x
COc1cc(NC(=O)CSc2nccc(=O)[nH]2)c(C)cc1[N+](=O)[O-]	-3.4	n	n	n	n	n	n	n	n	n	n	n
CCCCCCCCNC(=O)C(CCC(=O)OCc1ccccc1)NC(C)=O (centres undefined)	x	n	n	n	n	n	n	n	0.0226	u	0.013	n
CCOC(=O)C1=NN(C(=O)c2ccc(OC)cc2)C(O)(c2ccc(Cl)cc2)C1 (centres undefined)	66	n	n	n	n	n	u	0.093	0.077	0.095	0.087	0.064
O=C(Cn1nc(C(F)(F)F)c2c1CCC2)N1CCN(c2ccccc2)CC1	x	n	n	n	n	n	n	n	n	n	0.016	n
O=C(Nc1nc(-c2ccccc2)ns1)c1cccs1	x	n	n	x	n	n	n	n	n	n	0.015	n

Screening results: PubChem BioAssay, several laboratories
